Measurements reported in ChEMBL document CHEMBL1828507, “Novel diarylpyridinones, diarylpyridazinones and diarylphthalazinones as potential HIV-1 nonnucleoside reverse transcriptase inhibitors (NNRTIs)” (Bioorg Med Chem, 2011).

Legend:
[1] = system: Human immunodeficiency virus 1; test: Antiviral activity against wild type HIV1 BaL in human TZM-b1 cells after 48 hrs by luciferase assay; type: functional, organism-based; details: Human immunodeficiency virus 1, BaL, TZM-b1, 48 h
How it was run: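 Infected with 200 TCID₅₀ HIV-1 BaL, then 48 h culture and luciferase readout. Inhibition relative to untreated controls; EC50 by nonlinear regression. Triplicate wells, at least two independent experiments.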

[2] = system: Human immunodeficiency virus 1; test: Ratio of TMC120 EC50 to compound EC50 for wild type HIV1 BaL infected in human TZM-b1 cells; type: functional
[3] = Cytotoxicity against human TZM-b1 cells infected with wild type HIV1 BaL after 48 hrs using formazan dye by WST1 assay; type: cell-based; details: TZM-bl cells infected with wild type HIV1 BaL
How it was run: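 WST-1 reagent added, and absorbance at 450 nm read after 90 min. Viability relative to untreated controls; CC50 by nonlinear regression. Three replicate wells, at least two independent experiments.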

[4] = molecular target: Human immunodeficiency virus type 1 reverse transcriptase (Human immunodeficiency virus 1, UniProt Q72547); test: Inhibition of wild type HIV1 reverse transcriptase
[5] = Selectivity index, ratio of CC50 for human TZM-bl cells to EC50 for wild type HIV1 BaL; type: toxicity, cell-based; details: read-out: Ratio CC50/EC50
How it was run: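 SI taken as CC50/EC50. CC50 from a 48 h WST-1 viability assay (A450) in TZM-bl cells. EC50 from a 48 h luciferase readout in TZM-bl cells infected with 200 TCID₅₀ HIV-1 BaL after a 30 min compound pre-incubation with DEAE dextran. Both values by nonlinear regression.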

[6] = system: Human immunodeficiency virus 1; test: Ratio of EC50 for HIV1 BaL expressing reverse transcriptase V106A mutant infected in human TZM-bl cells to EC50 for wild type HIV1 BaL in human TZM-bl cells; type: functional
[7] = system: Human immunodeficiency virus 1; test: Antiviral activity against HIV1 VI829 expressing reverse transcriptase Y181C mutant infected in human TZM-bl cells after 48 hrs by luciferase assay; type: functional, organism-based; details: Human immunodeficiency virus 1, VI829, TZM-bl
[8] = system: Human immunodeficiency virus 1; test: Antiviral activity against HIV1 BaL expressing reverse transcriptase V106A mutant infected in human TZM-bl cells after 48 hrs by luciferase assay; type: functional, organism-based; details: Human immunodeficiency virus 1, BaL
[9] = system: Human immunodeficiency virus 1; test: Antiviral activity against wild type HIV1 VI829 infected in human TZM-b1 cells after 48 hrs by luciferase assay; type: functional, organism-based; details: Human immunodeficiency virus 1, VI829, TZM-b1, 48 h
[10] = system: Human immunodeficiency virus 1; test: Ratio of EC50 for HIV1 VI829 expressing reverse transcriptase Y181C mutant infected in human TZM-b1 cells to EC50 for wild type HIV1 VI829 in human TZM-b1 cells; type: functional

Compound	EC50 [1] [µM]	CC50 at 48 h [3] [µM]	selectivity ratio [5]	further results
Cc1cc(C)c(Oc2ccc(=O)n(Nc3ccc(C#N)cc3)n2)c(C)c1	0.69	19.9	29	Ratio EC50 [6]: 2; EC50 [7]: > 10 µM; EC50 [8]: 1.12 µM; IC50 [4]: 100 µM; EC50 [9]: 0.16 µM; Ratio EC50 [10]: >64
Cc1cc(C)c(Oc2ccc(=O)n(Nc3cccc(C#N)c3)n2)c(C)c1	> 10			
Cc1cccc(C)c1Oc1ccc(=O)n(Nc2ccc(F)cc2)n1	> 10			
Cc1cccc(C)c1Oc1ccc(=O)n(Nc2cccc(C#N)c2)n1	> 10			
Cc1cccc(C)c1Oc1ccc(=O)n(Nc2ccccc2)n1	> 10			
Cc1cc(C#N)cc(C)c1Oc1ccc(=O)n(Nc2cccc(C#N)c2)n1	> 10			
Cc1cc(Cl)cc(C)c1Oc1ccc(=O)n(Nc2ccc(C#N)cc2)n1	0.6	14.1	23	Ratio EC50 [6]: 8; EC50 [7]: > 10 µM; EC50 [8]: 4.55 µM; EC50 [9]: 0.5 µM; Ratio EC50 [10]: >20
Cc1cc(Br)cc(C)c1Oc1ccc(=O)n(Nc2ccc(C#N)cc2)n1	0.64	> 100	> 193	Ratio EC50 [6]: 5; EC50 [7]: > 10 µM; EC50 [8]: 2.97 µM; EC50 [9]: 0.34 µM; Ratio EC50 [10]: >29
Cc1cc(C)c(Nc2ccc(=O)n(Nc3ccc(C#N)cc3)c2)c(C)c1	> 10			IC50 [4]: 760 µM
Cc1cc(C)c(Nc2ccc(=O)n(Nc3ccc(C(F)(F)F)cc3)c2)c(C)c1	> 10			
Cc1cc(C)c(Nc2ccc(=O)n(Nc3cccc(C#N)c3)c2)c(C)c1	> 10			
Cc1cc(C)c(Nc2ccnc(Nc3ccc(C#N)cc3)n2)c(C)c1 [DAPIVIRINE]	0.002	2.88	1440	Ratio EC50 [6]: 1.3; EC50 [7]: 0.0108 µM; EC50 [8]: 0.0025 µM; IC50 [4]: 2.5 µM; EC50 [9]: 0.002 µM; Ratio EC50 [10]: 5.4

Further lines, with some results ahead:

EC50 [1] [µM]	Compound	CC50 at 48 h [3] [µM]	selectivity ratio [5]	further results
> 10	Cc1cc(C)c(Nc2ccc(=O)n(Nc3ccccc3)c2)c(C)c1			
> 10	N#Cc1ccc(Nn2cc(Nc3ccccc3)ccc2=O)cc1			
> 10	O=c1ccc(Nc2ccccc2)cn1Nc1ccccc1			
> 10	N#Cc1ccc(Nc2ccc(=O)n(Nc3ccc(C#N)cc3)c2)cc1			
1.37	Cc1cc(C)c(Nc2ccc(=O)n(Nc3ccc(C#N)cc3)n2)c(C)c1	> 100	> 69	Ratio EC50 [2]: 700; IC50 [4]: 547 µM
> 10	Cc1cc(C)c(Nc2ccc(=O)n(Nc3ccc(C(F)(F)F)cc3)n2)c(C)c1			
> 10	Cc1cc(C)c(Nc2ccc(=O)n(Nc3cccc(C#N)c3)n2)c(C)c1	5.04	< 1	
10	Cc1cc(C)c(Oc2ccc(=O)n(Nc3ccc(C(F)(F)F)cc3)n2)c(C)c1	21.2	2.1	
9.64	Cc1cc(C)c(Oc2ccc(=O)n(Nc3ccc(F)cc3)n2)c(C)c1	23.5	2.4	
3.95	Cc1cc(C)c(Oc2ccc(=O)n(Nc3ccc(Cl)cc3)n2)c(C)c1	22.3	5.6	
7.63	Cc1cccc(C)c1Oc1ccc(=O)n(Nc2ccc(C#N)cc2)n1	> 100	> 13	
1.75	Cc1cc(C#N)cc(C)c1Oc1ccc(=O)n(Nc2ccc(C#N)cc2)n1	24.7	14	
> 5	Cc1cc(Cl)cc(C)c1Oc1ccc(=O)n(Nc2cccc(C#N)c2)n1			
3.19	Cc1cc(Br)cc(C)c1Oc1ccc(=O)n(Nc2ccc(Cl)cc2)n1	63.5	20	
1.39	Cc1cc(C)c(Oc2nn(Nc3ccc(C#N)cc3)c(=O)c3ccccc23)c(C)c1	60.4	43.3	IC50 [4]: 928 µM
3.6	Cc1cc(Cl)cc(C)c1Oc1nn(Nc2ccc(C#N)cc2)c(=O)c2ccccc12	51.2	14.2	
10	Cc1cc(Cl)cc(C)c1Oc1nn(Nc2ccc(Cl)cc2)c(=O)c2ccccc12			
